# ChEMBL document CHEMBL1125228, “A 3-D model for 5-HT1A-receptor agonists based on stereoselective methyl-substituted and conformationally restricted analogues of 8-hydroxy-2-(dipropylamino)tetralin” (J Med Chem, 1991)
# Where “and” joins values, the source holds several entries; their conditions need not be identical. Equal values may be shown once.
# Key:
# Rattus norvegicus [1] = assay: In vivo accumulation of DOPA in hemisphere of rat brain at a dose of 0.1 umol/kg.; format: functional
# Procedure, shortened: (§1)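 Rats, reserpine-pretreated (5 mg/kg, i.e. 9 μmol/kg sc, 6 h before) or nonpretreated, given test hydrochloride sc in the neck (injection volume 5 mL/kg). Decarboxylase inhibitor NSD 1015 (100 mg/kg ip or 60 mg/kg sc) given 30 min later; decapitation after another 30 min. Brain dissected on ice into striatum, limbic system, hemispheres, brain stem. Homogenized in 0.1 M perchloric acid with α-methyl-DOPA internal standard; DOPA measured by ion-pair reversed-phase HPLC with electrochemical detection.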
# Rattus norvegicus [2] = assay: In vivo accumulation of 5-HTP in limbic of rat brain at a dose of 0.32 umol/kg.; format: functional
# Procedure, shortened: (§2)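 Hydrochlorides given sc in the neck (5 mL/kg) to rats, either untreated or reserpine-pretreated (5 mg/kg sc, 6 h before). Decarboxylase inhibitor NSD 1015 (100 mg/kg ip or 60 mg/kg sc) given 30 min later; rats decapitated after another 30 min. Striatum, limbic system, hemispheres and brain stem dissected on ice and homogenized in 0.1 M perchloric acid with α-methyl-DOPA internal standard. DOPA, DA, 5-HTP and 5-HT measured by ion-pair reversed-phase HPLC with electrochemical detection.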
# Rattus norvegicus [3] = assay: In vivo accumulation of DOPA in brain stem of rat brain at a dose of 1 umol/kg.; format: functional; procedure, shortened: as §2
# Rattus norvegicus [4] = assay: In vivo accumulation of 5-HTP in hemisphere of rat brain at a dose of 0.32 umol/kg.; format: functional; procedure, shortened: as §2
# Rattus norvegicus [5] = assay: In vivo accumulation of DOPA in limbic of rat brain at a dose of 0.32 umol/kg.; format: functional; procedure, shortened: as §1
# Rattus norvegicus [6] = assay: In vivo accumulation of 5-HT in striatum of rat brain at a dose of 0.32 umol/kg.; format: functional; procedure, shortened: as §2
# Rattus norvegicus [7] = assay: In vivo accumulation of 5-HTP in limbic of rat brain at a dose of 0.1 umol/kg.; format: functional; procedure, shortened: as §2
# Rattus norvegicus [8] = assay: In vivo accumulation of 5-HT in limbic of rat brain at a dose of 0.1 umol/kg.; format: functional, Limbic system; procedure, shortened: as §2
# Rattus norvegicus [9] = assay: In vivo accumulation of 5-HT in limbic of rat brain at a dose of 0.32 umol/kg.; format: functional; procedure, shortened: as §2
# Rattus norvegicus [10] = assay: In vivo accumulation of DOPA in striatum of rat brain at a dose of 0.1 umol/kg.; format: functional; procedure, shortened: as §1
# Rattus norvegicus [11] = assay: In vivo accumulation of 5-HTP in hemisphere of rat brain at a dose of 1 umol/kg.; format: functional; procedure, shortened: as §2
# Rattus norvegicus [12] = assay: In vivo accumulation of DOPA in striatum of rat brain at a dose of 0.32 umol/kg.; format: functional; procedure, shortened: as §1
# Rattus norvegicus [13] = assay: In vivo accumulation of DOPA in striatum of rat brain at a dose of 1 umol/kg.; format: functional; procedure, shortened: as §1
# Rattus norvegicus [14] = assay: In vivo accumulation of 5-HTP in striatum of rat brain at a dose of 0.32 umol/kg.; format: functional; procedure, shortened: as §2
# Rattus norvegicus [15] = assay: In vivo accumulation of 5-HTP in striatum of rat brain at a dose of 0.1 umol/kg.; format: functional; procedure, shortened: as §2
# Rattus norvegicus [16] = assay: In vivo accumulation of 5-HT in striatum of rat brain at a dose of 1 umol/kg.; format: functional; procedure, shortened: as §2
# Rattus norvegicus [17] = assay: In vivo accumulation of 5-HT in striatum of rat brain at a dose of 0.1 umol/kg.; format: functional; procedure, shortened: as §2
# Rattus norvegicus [18] = assay: In vivo accumulation of DOPA in limbic of rat brain at a dose of 0.1 umol/kg.; format: functional; procedure, shortened: as §1
# Rattus norvegicus [19] = assay: In vivo accumulation of 5-HTP in hemisphere of rat brain at a dose of 0.1 umol/kg.; format: functional; procedure, shortened: as §2
# Rattus norvegicus [20] = assay: In vivo accumulation of 5-HTP in brain stem of rat brain at a dose of 0.1 umol/kg.; format: functional; procedure, shortened: as §2
# Rattus norvegicus [21] = assay: In vivo accumulation of DA in striatum of rat brain at a dose of 0.1 umol/kg.; format: functional; procedure, shortened: as §2
# Rattus norvegicus [22] = assay: In vivo accumulation of 5-HTP in limbic of rat brain at a dose of 1 umol/kg.; format: functional; procedure, shortened: as §2
# Rattus norvegicus [23] = assay: In vivo accumulation of DOPA in brain stem of rat brain at a dose of 0.1 umol/kg.; format: functional; procedure, shortened: as §2
# Rattus norvegicus [24] = assay: In vivo accumulation of DA in striatum of rat brain at a dose of 1 umol/kg.; format: functional; procedure, shortened: as §2
# Rattus norvegicus [25] = assay: In vivo accumulation of DOPA in limbic of rat brain at a dose of 1 umol/kg.; format: functional; procedure, shortened: as §1
# Rattus norvegicus [26] = assay: In vivo accumulation of 5-HT in limbic of rat brain at a dose of 1 umol/kg.; format: functional; procedure, shortened: as §2
# Rattus norvegicus [27] = assay: In vivo accumulation of DOPA in brain stem of rat brain at a dose of 0.32 umol/kg.; format: functional; procedure, shortened: as §2
# Rattus norvegicus [28] = assay: In vivo accumulation of DA in striatum of rat brain at a dose of 0.32 umol/kg.; format: functional; procedure, shortened: as §2
# Rattus norvegicus [29] = assay: In vivo accumulation of 5-HTP in brain stem of rat brain at a dose of 0.32 umol/kg.; format: functional; procedure, shortened: as §2
# Rattus norvegicus [30] = assay: In vivo accumulation of 5-HTP in brain stem of rat brain at a dose of 1 umol/kg.; format: functional; procedure, shortened: as §2
# Rattus norvegicus [31] = assay: In vivo accumulation of DOPA in hemisphere of rat brain at a dose of 0.32 umol/kg.; format: functional; procedure, shortened: as §1
# Rattus norvegicus [32] = assay: In vivo accumulation of 5-HTP in striatum of rat brain at a dose of 1 umol/kg.; format: functional; procedure, shortened: as §2
# [33] = molecular target: T1, Dopamine receptor (Rattus norvegicus) (UniProt P25115+P19020+P30729+P18901+P61169); assay: In vivo accumulation of DOPA in limbic of rat brain at a dose of 53 umol/kg.; format: functional, organism-based; procedure, shortened: as §1
# [34] = molecular target: T1, Dopamine receptor (Rattus norvegicus); assay: In vivo accumulation of DOPA in hemisphere of rat brain at a dose of 53 umol/kg.; format: functional, organism-based; procedure, shortened: as §1
# [35] = molecular target: Serotonin (5-HT) receptor (Rattus norvegicus) (UniProt P35563+P35365+P32305+P31388+Q9JJ16+P28564+P30994+Q62758+P08909+P14842+P30940+P35364+P19327+P28565); assay: Dose corresponding to half-maximal decrease of 5-HTP formation in the limbic and striatal parts of rat brain; format: functional, tissue-based
# Rattus norvegicus [36] = assay: In vivo accumulation of DOPA in limbic of rat brain at a dose of 3.2 umol/kg.; format: functional; procedure, shortened: as §1
# Rattus norvegicus [37] = assay: In vivo accumulation of 5-HTP in brain stem of rat brain at a dose of 3.2 umol/kg.; format: functional; procedure, shortened: as §2
# Rattus norvegicus [38] = assay: In vivo accumulation of DOPA in hemisphere of rat brain at a dose of 3.2 umol/kg.; format: functional; procedure, shortened: as §1
# Rattus norvegicus [39] = assay: In vivo accumulation of 5-HTP in limbic of rat brain at a dose of 3.2 umol/kg.; format: functional; procedure, shortened: as §2
# Rattus norvegicus [40] = assay: In vivo accumulation of 5-HT in striatum of rat brain at a dose of 3.2 umol/kg.; format: functional; procedure, shortened: as §2
# Rattus norvegicus [41] = assay: In vivo accumulation of DOPA in brain stem of rat brain at a dose of 3.2 umol/kg.; format: functional; procedure, shortened: as §2
# Rattus norvegicus [42] = assay: In vivo accumulation of 5-HT in limbic of rat brain at a dose of 3.2 umol/kg.; format: functional; procedure, shortened: as §2
# Rattus norvegicus [43] = assay: In vivo accumulation of 5-HTP in striatum of rat brain at a dose of 3.2 umol/kg.; format: functional; procedure, shortened: as §2
# Rattus norvegicus [44] = assay: In vivo accumulation of DA in striatum of rat brain at a dose of 3.2 umol/kg.; format: functional; procedure, shortened: as §2
# Rattus norvegicus [45] = assay: In vivo accumulation of DOPA in striatum of rat brain at a dose of 3.2 umol/kg.; format: functional; procedure, shortened: as §1
# Rattus norvegicus [46] = assay: In vivo accumulation of 5-HTP in hemisphere of rat brain at a dose of 3.2 umol/kg.; format: functional; procedure, shortened: as §2
Compound,Control (Rattus norvegicus [2]),Control (Rattus norvegicus [3]),Control (Rattus norvegicus [4]),Control (Rattus norvegicus [5]),Control (Rattus norvegicus [6]),Control (Rattus norvegicus [9]),Control (Rattus norvegicus [11]),Control (Rattus norvegicus [12]),Control (Rattus norvegicus [13]),Control (Rattus norvegicus [14]),Control (Rattus norvegicus [16]),Control (Rattus norvegicus [22]),Control (Rattus norvegicus [24]),Control (Rattus norvegicus [25]),Control (Rattus norvegicus [26]),Control (Rattus norvegicus [27]),Control (Rattus norvegicus [28]),Control (Rattus norvegicus [29]),Control (Rattus norvegicus [30]),Control (Rattus norvegicus [31]),also measured
CCCN1CCC[C@H]2c3c(O)cccc3CC[C@@H]21,69.7%,133.3%,60.8%,115.9% and 107.8%,81.6%,138.1%,43%,113.6%,117.6%,51.5%,134.9%,52.3%,115.8%,107.3% and 111%,170.1%,110.1%,108.2%,70.7%,61.1%,114%,Control (Rattus norvegicus [1]): 97%; Control (Rattus norvegicus [7]): 85.1%; Control (Rattus norvegicus [8]): 126.7%; Control (Rattus norvegicus [10]): 109.3%; Control (Rattus norvegicus [15]): 55.3%; Control (Rattus norvegicus [17]): 98.1%; Control (Rattus norvegicus [18]): 95.9% and 124.5%; Control (Rattus norvegicus [19]): 74.7%; Control (Rattus norvegicus [20]): 90.8%; Control (Rattus norvegicus [21]): 123.1%; Control (Rattus norvegicus [23]): 93.2%; Control (Rattus norvegicus [32]): 44.7%
CCCN1CCC[C@H]2Cc3cccc(O)c3C[C@@H]21,–,–,–,–,–,–,–,–,–,–,–,–,–,–,–,–,–,–,–,–,Control [33]: 91.4% and 87.5%; Control [34]: 98.8%; ED50 [35]: > 0.05 mg/kg
CCCN1CCC[C@H]2Cc3cccc(O)c3C[C@H]21,–,–,–,–,–,–,–,–,–,–,–,–,–,–,–,–,–,–,–,–,Control [33]: 76.9% and 83.2%; Control [34]: 116%; ED50 [35]: > 0.05 mg/kg
CCCN1CCC[C@@H]2c3c(O)cccc3CC[C@H]21,85.1%,102.9%,70.9%,91.1% and 114.1%,107.1%,108.1%,51.9%,109.4%,116.2%,69.9%,113.2%,58.5%,129.5%,85.5% and 95.2%,119.3%,87%,110.6%,76.1%,65.3%,111%,Control (Rattus norvegicus [36]): 111.4% and 118.2%; Control (Rattus norvegicus [37]): 59.9%; Control (Rattus norvegicus [38]): 119%; Control (Rattus norvegicus [39]): 50.3%; Control (Rattus norvegicus [40]): 128.8%; Control (Rattus norvegicus [41]): 125.1%; Control (Rattus norvegicus [42]): 144.1%; Control (Rattus norvegicus [43]): 34%; Control (Rattus norvegicus [44]): 120.2%; Control (Rattus norvegicus [45]): 99.6%; Control (Rattus norvegicus [32]): 56.3%; Control (Rattus norvegicus [46]): 50.6%
